From PubChem
Hits are enriched below; roughly 1.9% of the tested compounds scored in any of these assays.
M4 antag: antagonists of human muscarinic M4 receptor (CHRM4). inhibition, % at 3 µM. 0.73% of 360,000 active. CHO-hM4 cells, ACh EC80, Fluo-8 calcium fluorescence;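 active = inhibition above its plate's cutoff, the mean inhibition of sample wells plus 3 SD, cut at about 27% in these data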;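 note: 0% = acetylcholine EC80 with DMSO and 100% = DMSO without agonist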
Target sequence (P08173 whole entry, looked up): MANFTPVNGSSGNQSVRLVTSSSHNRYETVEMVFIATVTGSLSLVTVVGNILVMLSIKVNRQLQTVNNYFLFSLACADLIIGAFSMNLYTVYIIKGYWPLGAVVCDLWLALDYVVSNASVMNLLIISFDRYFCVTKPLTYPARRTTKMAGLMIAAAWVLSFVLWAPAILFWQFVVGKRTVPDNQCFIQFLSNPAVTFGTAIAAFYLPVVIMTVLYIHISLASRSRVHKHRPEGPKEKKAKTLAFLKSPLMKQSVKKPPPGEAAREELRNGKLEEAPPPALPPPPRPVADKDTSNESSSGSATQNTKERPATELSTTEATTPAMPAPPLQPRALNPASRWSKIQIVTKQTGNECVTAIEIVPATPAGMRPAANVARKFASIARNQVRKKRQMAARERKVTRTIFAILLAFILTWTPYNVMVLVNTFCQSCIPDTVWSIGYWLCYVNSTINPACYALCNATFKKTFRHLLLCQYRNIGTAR
M4 PAM: positive allosteric modulators of human muscarinic M4 receptor | 0.4% of 360,000 active | activation, % at 3 µM | P08173 | CHO-K1 hM4/Gqi5, Fluo-8 calcium fluorescence, ACh EC20; 0% = ACh EC20, 100% = maximal ACh;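 active = activation above its plate's cutoff, the mean activation of sample wells plus 3 SD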
M5 PAM: positive allosteric modulators of human muscarinic M5 receptor | 0.3% of 360,000 active | AID 624038 | activation, % at 3 µM | CHO-K1 hM5, Fluo-8 calcium, ACh EC20 PAM; 0% = ACh EC20, 100% = ACh EC100;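 active = activation above the run cutoff, the mean activation of all test compounds plus 3 SD, cut at about 18% in these data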
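Test system: CHO-K1 hM5 cells / Doses: single-point, 3 µM nominal / Times: Post-acetylcholine fluorescence recording 140 s / Technique: Fluo-8 calcium fluorescence / Measure: Max/basal fluorescence ratio as % of EC20–EC100 ACh window / Benchmarks: low control EC20 acetylcholine (0%), high control EC100 acetylcholine (100%) / Replicates: one well per compound, no replicates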
CHRM5 antagonist: antagonists of human muscarinic M5 receptor (CHRM5). P08912. CHO-hM5 cells, Fluo-8 calcium fluorescence, ACh EC80. inhibition, % at 3 µM. 0.59% of 360,000 active. AID 624040;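 active = inhibition above a per-plate cutoff, the mean of that plate's test compounds plus 3 SD, cut at about 27% in these data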;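 note: 0% = acetylcholine EC80 with DMSO and 100% = DMSO without agonist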
M5 ag: agonists of human muscarinic M5 receptor (CHRM5). CHO-K1 hM5 cells, Fluo-8 calcium fluorescence; 0% DMSO wells, 100% maximal acetylcholine response. activation, % at 3 µM. 0.19% of 360,000 active;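 active = activation above the run's mean over test compounds plus 3 SD, cut at about 23% in these data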;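 note: signal is peak over basal fluorescence ratio across the kinetic read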
CHRM4 agonist: agonists of human muscarinic M4 receptor (CHRM4). P08173. 0.14% of 360,000 active. activation, % at 3 µM. AID 624127. CHO-K1 hM4/Gqi5, Fluo-8 calcium fluorescence; vehicle 0%, full acetylcholine response 100%;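 active = activation above the run mean over all test wells plus 3 SD, cut at about 32% in these data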;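 note: peak over basal fluorescence ratio per well then scaled between controls; 0% = DMSO wells and 100% = acetylcholine at EC100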
Starred values were filed as active, the others as inactive.

CCN1/C(=C/c2ccc3cc(C)ccc3[n+]2CC)Sc2cc(C)c(C)cc21 was read as M4 antag 31*, M4 PAM -7, M5 PAM -19, CHRM5 antagonist 41*, M5 ag 8 and CHRM4 agonist 13.
Screening CCN1CCN(CC(=O)N2c3ccccc3CC2C)CC1 (stereo unspecified) returned M4 antag 3, M4 PAM 2, M5 PAM 6, CHRM5 antagonist -9, M5 ag -2 and CHRM4 agonist 0.
For Cc1ccc(-n2nnnc2CNC(=O)c2ccc3c(c2)OCO3)cc1C the results were M4 antag 63*, M4 PAM -14, M5 PAM -9, CHRM5 antagonist 12, M5 ag -10 and CHRM4 agonist 1.
`CC1=C(C(=O)N(C)C)CC(CC(=O)NC2CCCC2)C(=O)N1CCC1=CCCCC1` (stereo unspecified) gave M4 antag -13, M4 PAM 1, M5 PAM 9, CHRM5 antagonist -19, M5 ag 0 and CHRM4 agonist 1.
For CC[C@@H](C)[C@@H]1CN([C@@H](C)CN2CCC[C@H]2CN2C(N)=NC[C@H]2CC(C)C)C(=N)N1CCCC1CCCC1 the results were M4 antag 8, M4 PAM -12, M5 PAM -4, CHRM5 antagonist -8, M5 ag -3 and CHRM4 agonist 0.
COc1cccc(NC(=O)c2ccc(N3C(=O)C4CCC(C)CC4C3=O)cc2)c1 (stereo unspecified) was read as M4 antag -20, M4 PAM -4, M5 PAM -13, CHRM5 antagonist 29*, M5 ag -1 and CHRM4 agonist 19.
Screening O=C(Nc1ccc(NC(=O)c2sc3ccccc3c2Cl)cc1)c1ccco1 returned M4 antag 4, M4 PAM -4, M5 PAM 1, CHRM5 antagonist 0, M5 ag 0 and CHRM4 agonist 0.
Screening CC1CC2C3CCC4=CC(=O)C=CC4(C)C3(F)C(O)CC2(C)C1(O)C(=O)CO (stereo unspecified) returned M4 antag 9, M4 PAM 16, M5 PAM 3, CHRM5 antagonist 8, M5 ag -1 and CHRM4 agonist 1.
N#Cc1ccc2[nH]cc(C3c4cc(F)ccc4C=C(c4ccsc4)N3c3ccc(C#CCCO)cc3)c2c1 (stereo unspecified) was read as M4 antag 41*, M4 PAM -15, M5 PAM -9, CHRM5 antagonist 4, M5 ag -5 and CHRM4 agonist 2.
Screening CC1(C)[C@H]2CC=C(CN3CCC(N4CCC(C(=O)N5CCCC5)CC4)CC3)[C@@H]1C2 returned M4 antag 56*, M4 PAM -50, M5 PAM -6, CHRM5 antagonist 8, M5 ag -17 and CHRM4 agonist 1.
Screening O=C(NC(=S)Nc1ccc(S(=O)(=O)Nc2ncccn2)cc1)c1ccc(Br)cc1 returned M4 antag 11, M4 PAM 1, M5 PAM -7, CHRM5 antagonist 10, M5 ag 2 and CHRM4 agonist 6.
Screening Cc1oc(C(=O)O)cc1COc1ccccc1Cl returned M4 antag -1, M4 PAM 11, M5 PAM 42*, CHRM5 antagonist 6, M5 ag 30* and CHRM4 agonist 1.
For CCOC(=O)/C(=C/C=C1\Sc2cc(C)c(C)cc2N1CC)C(C)=O the results were M4 antag 11, M4 PAM -4, M5 PAM 0, CHRM5 antagonist 11, M5 ag 12 and CHRM4 agonist 24.
COc1ccc(/C=N/NC(=O)CCn2cnc(-c3ccccc3)c2-c2ccccc2)cc1 was read as M4 antag 85*, M4 PAM 7, M5 PAM -2, CHRM5 antagonist -3, M5 ag 1 and CHRM4 agonist 0.
For COC(=O)c1ccccc1S(=O)(=O)N1CCC(C(=O)NCc2ccco2)CC1 the results were M4 antag -4, M4 PAM 23*, M5 PAM 11, CHRM5 antagonist 1, M5 ag 0 and CHRM4 agonist 1.
